{
  "source": "ChEMBL document CHEMBL4368909",
  "about": "“Identification of Dihydrofuro[3,4- d]pyrimidine Derivatives as Novel HIV-1 Non-Nucleoside Reverse Transcriptase Inhibitors with Promising Antiviral Activities and Desirable Physicochemical Properties” (J Med Chem, 2019)",
  "key": {"[1]": {"assay": "Sub-acute toxicity in Kunming mouse assessed as effect on liver at 50 mg/kg/day, po administered for 2 weeks by hematoxylin and eosin staining-based assay", "type": "organism-based", "details": "in vivo, 336 h", "summary_of_the_method": "(§1)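 Mice were dosed orally at 50 mg/kg/day for 2 weeks and observed for behavioural abnormalities during treatment. Organs were then examined by hematoxylin–eosin staining.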"}, "[2]": {"assay": "AUCt in Wistar rat at 20 mg/kg, po by LC-MS/MS analysis", "type": "ADME, organism-based", "details": "in vivo", "summary_of_the_method": "(§2)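 Male/unspecified Wistar rats given one dose, 2 mg/kg intravenously or 20 mg/kg orally; plasma concentration–time profiles followed; PK parameters reported as mean ± SD, n = 5.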"}, "[3]": {"assay": "Aqueous solubility of the compound at pH at 7 by HPLC analysis", "type": "physicochemical", "details": "buffer, pH 7", "summary_of_the_method": "(§3)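 Aqueous solubility read by HPLC in buffer at pH 2.0, 7.0 or 7.4.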"}, "[4]": {"assay": "Protein binding in human plasma at 2 uM after 5 hrs by LC/MS analysis", "type": "ADME, cell-free", "details": "read-out: PPB (converted)"}, "[5]": {"assay": "Tmax in Wistar rat at 2 mg/kg, iv by LC-MS/MS analysis", "type": "ADME, organism-based", "details": "in vivo", "summary_of_the_method": "as §2"}, "[6]": {"test_system": "Human immunodeficiency virus 2", "assay": "Antiviral activity against HIV2 ROD infected in human MT4 cells assessed as reduction in virus-induced cytopathic effect after 5 days by MTT assay", "details": "Human immunodeficiency virus 2, ISOLATE ROD, MT4, 120 h"}, "[7]": {"assay": "AUC (0 to infinity) in Wistar rat at 20 mg/kg, po by LC-MS/MS analysis", "type": "ADME, organism-based", "set-up": "dose 20 mg/kg, route oral, time infinity", "details": "in vivo", "summary_of_the_method": "as §2"}, "[8]": {"assay": "Cmax in Wistar rat at 20 mg/kg, po by LC-MS/MS analysis", "type": "ADME, organism-based", "set-up": "dose 20 mg/kg, route oral", "details": "in vivo", "summary_of_the_method": "as §2"}, "[9]": {"assay": "Half life in Wistar rat at 20 mg/kg, po by LC-MS/MS analysis", "type": "ADME, organism-based", "details": "in vivo", "summary_of_the_method": "as §2"}, "[10]": {"assay": "Tmax in Wistar rat at 20 mg/kg, po by LC-MS/MS analysis", "type": "ADME, organism-based", "details": "in vivo", "summary_of_the_method": "as §2"}, "[11]": {"assay": "Protein binding in human plasma assessed as recovery rate at 2 uM after 5 hrs by LC/MS analysis", "type": "ADME, cell-free"}, "[12]": {"assay": "Clearance in Wistar rat at 2 mg/kg, iv by LC-MS/MS analysis", "type": "ADME, organism-based", "details": "in vivo", "summary_of_the_method": "as §2"}, "Cytochrome P450 2C9": {"target": "Cytochrome P450 2C9 (Homo sapiens, UniProt P11712)", "sequence (P11712 whole entry)": "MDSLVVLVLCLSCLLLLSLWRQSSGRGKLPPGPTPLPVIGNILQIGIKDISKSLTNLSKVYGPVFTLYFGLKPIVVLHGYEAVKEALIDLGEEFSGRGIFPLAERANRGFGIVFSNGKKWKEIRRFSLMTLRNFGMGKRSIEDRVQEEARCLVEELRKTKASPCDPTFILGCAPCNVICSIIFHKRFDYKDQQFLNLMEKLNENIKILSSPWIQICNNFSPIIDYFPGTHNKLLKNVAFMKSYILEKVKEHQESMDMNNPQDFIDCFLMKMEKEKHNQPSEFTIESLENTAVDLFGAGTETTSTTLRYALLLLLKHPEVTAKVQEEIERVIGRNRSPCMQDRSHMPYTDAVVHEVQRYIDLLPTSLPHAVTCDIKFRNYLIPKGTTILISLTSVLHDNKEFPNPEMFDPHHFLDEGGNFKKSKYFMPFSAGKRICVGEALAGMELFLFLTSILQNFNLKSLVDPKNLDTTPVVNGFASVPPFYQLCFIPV", "assay": "Inhibition of CYP2C9 in human liver microsomes using diclofenac as substrate after 10 mins in presence of NADPH", "type": "ADME"}, "Cytochrome P450 1A2": {"target": "T1, Cytochrome P450 1A2 (Homo sapiens, UniProt P05177)", "T1 sequence (P05177 whole entry)": "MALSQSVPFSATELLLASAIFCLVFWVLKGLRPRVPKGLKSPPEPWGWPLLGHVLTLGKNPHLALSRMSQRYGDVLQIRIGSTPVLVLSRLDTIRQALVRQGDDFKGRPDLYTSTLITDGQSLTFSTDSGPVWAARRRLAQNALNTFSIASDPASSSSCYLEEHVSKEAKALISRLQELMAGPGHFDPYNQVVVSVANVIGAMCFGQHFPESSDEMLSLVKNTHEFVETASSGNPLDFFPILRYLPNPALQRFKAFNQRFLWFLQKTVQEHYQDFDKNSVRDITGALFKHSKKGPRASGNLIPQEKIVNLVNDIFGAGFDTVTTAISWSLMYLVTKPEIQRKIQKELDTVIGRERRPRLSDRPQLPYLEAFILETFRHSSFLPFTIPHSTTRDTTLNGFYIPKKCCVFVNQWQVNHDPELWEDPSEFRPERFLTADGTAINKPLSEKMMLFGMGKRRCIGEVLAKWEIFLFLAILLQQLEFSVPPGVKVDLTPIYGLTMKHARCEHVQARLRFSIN", "assay": "Inhibition of CYP1A2 in human liver microsomes using phenacetin as substrate after 10 mins in presence of NADPH", "type": "ADME"}, "[13]": {"assay": "Sub-acute toxicity in Kunming mouse assessed as behavior abnormalities at 50 mg/kg/day, po administered for 2 weeks by hematoxylin and eosin staining-based assay", "type": "organism-based", "details": "in vivo, 336 h", "summary_of_the_method": "as §1"}, "[14]": {"test_system": "Human immunodeficiency virus 1", "assay": "Antiviral activity against HIV1 harboring reverse transcriptase Y188L mutant infected in human MT4 cells assessed as reduction in virus-induced cytopathic effect after 5 days by MTT assay", "type": "functional, organism-based", "details": "Human immunodeficiency virus 1, MT4, 120 h"}, "MT4": {"test_system": "MT4", "assay": "Cytotoxicity against human MT4 cells after 5 days by MTT assay", "type": "cell-based", "details": "mt4, 120 h"}, "[15]": {"assay": "Sub-acute toxicity in Kunming mouse assessed as effect on heart at 50 mg/kg/day, po administered for 2 weeks by hematoxylin and eosin staining-based assay", "type": "organism-based", "details": "in vivo, 336 h", "summary_of_the_method": "as §1"}, "[16]": {"assay": "Aqueous solubility of the compound at pH at 2 by HPLC analysis", "type": "physicochemical", "details": "buffer, pH 2", "summary_of_the_method": "as §3"}, "[17]": {"assay": "Cmax in Wistar rat at 2 mg/kg, iv by LC-MS/MS analysis", "type": "ADME, organism-based", "set-up": "dose 2 mg/kg, route intravenous", "details": "in vivo", "summary_of_the_method": "as §2"}, "[18]": {"test_system": "Human immunodeficiency virus 1", "assay": "Antiviral activity against HIV1 harboring reverse transcriptase E138K mutant infected in human MT4 cells assessed as reduction in virus-induced cytopathic effect after 5 days by MTT assay", "type": "functional, organism-based", "details": "Human immunodeficiency virus 1, MT4, 120 h"}, "[19]": {"test_system": "Human immunodeficiency virus 1", "assay": "Resistance factor, ratio of EC50 for HIV1 harboring reverse transcriptase Y188L mutant to EC50 for wild type HIV1", "type": "functional", "summary_of_the_method": "(§4)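 The resistance factor is the EC50 against the mutant strain divided by the EC50 against wild-type HIV-1. Both were measured in MT-4 cells by MTT read-out of protection from virus-induced cytopathicity.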"}, "[20]": {"test_system": "Human immunodeficiency virus 1", "assay": "Resistance factor, ratio of EC50 for HIV1 harboring reverse transcriptase L100I mutant to EC50 for wild type HIV1", "type": "functional", "summary_of_the_method": "as §4"}, "[21]": {"assay": "Sub-acute toxicity in Kunming mouse assessed as effect on lungs at 50 mg/kg/day, po administered for 2 weeks by hematoxylin and eosin staining-based assay", "type": "organism-based", "details": "in vivo, 336 h", "summary_of_the_method": "as §1"}, "[22]": {"test_system": "Human immunodeficiency virus 1", "assay": "Resistance factor, ratio of EC50 for HIV1 harboring reverse transcriptase Y181C mutant to EC50 for wild type HIV1", "type": "functional", "summary_of_the_method": "as §4"}, "[23]": {"assay": "AUCt in Wistar rat at 2 mg/kg, iv by LC-MS/MS analysis", "type": "ADME, organism-based", "details": "in vivo", "summary_of_the_method": "as §2"}, "[24]": {"test_system": "Human immunodeficiency virus 1", "assay": "Antiviral activity against HIV1 harboring reverse transcriptase K103N mutant infected in human MT4 cells assessed as reduction in virus-induced cytopathic effect after 5 days by MTT assay", "type": "functional, organism-based", "details": "Human immunodeficiency virus 1, MT4, 120 h"}, "[25]": {"test_system": "Human immunodeficiency virus 1", "assay": "Resistance factor, ratio of EC50 for HIV1 harboring reverse transcriptase F227L/V106A double mutant to EC50 for wild type HIV1", "type": "functional", "summary_of_the_method": "as §4"}, "[26]": {"assay": "Acute toxicity in Kunming mouse assessed as behavior abnormalities at 800 mg/kg, po measured after 2 weeks", "type": "organism-based", "details": "in vivo, 336 h", "summary_of_the_method": "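Kunming mice received a single intragastric dose of 800 mg/kg. Deaths and behaviour were observed over 2 weeks and compared with a control group.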"}, "[27]": {"test_system": "Human immunodeficiency virus 1", "assay": "Antiviral activity against HIV1 harboring reverse transcriptase F227L/V106A double mutant infected in human MT4 cells assessed as reduction in virus-induced cytopathic effect after 5 days by MTT assay", "type": "functional, organism-based", "details": "Human immunodeficiency virus 1, MT4, 120 h"}, "[28]": {"assay": "Half life in Wistar rat at 2 mg/kg, iv by LC-MS/MS analysis", "type": "ADME, organism-based", "details": "in vivo", "summary_of_the_method": "as §2"}, "[29]": {"test_system": "Human immunodeficiency virus 1", "assay": "Antiviral activity against wild type HIV1 3B infected in human MT4 cells assessed as reduction in virus-induced cytopathic effect after 5 days by MTT assay", "type": "functional, organism-based", "details": "Human immunodeficiency virus 1, 3B, MT4, 120 h"}, "[30]": {"assay": "Oral bioavailability in Wistar rat at 20 mg/kg by LC-MS/MS analysis", "type": "ADME, organism-based", "details": "in vivo", "summary_of_the_method": "as §2"}, "[31]": {"assay": "Sub-acute toxicity in Kunming mouse assessed as effect on kidneys at 50 mg/kg/day, po administered for 2 weeks by hematoxylin and eosin staining-based assay", "type": "organism-based", "details": "in vivo, 336 h", "summary_of_the_method": "as §1"}},
  "data": [
    {"molecule": "Cc1cc(C#N)cc(C)c1Oc1nc(NC2CCN(Cc3ccc(C(N)=O)cc3)CC2)nc2c1COC2", "values": [
      {"measurement": "Activity", "setting": "[1]", "result": "Non-Toxic"},
      {"measurement": "AUC(0-t)", "setting": "[2]", "result": 1550, "unit": "ng·h/mL"},
      {"measurement": "solubility", "setting": "[3]", "result": 13.3, "unit": "µg/mL"},
      {"measurement": "fraction unbound at 5 h, 2 µM", "setting": "[4]", "result": 0.07},
      {"measurement": "Tmax", "setting": "[5]", "result": 1.98, "unit": "min"},
      {"measurement": "EC50", "setting": "[6]", "result": 12700, "unit": "nM"},
      {"measurement": "AUC(0-inf)", "setting": "[7]", "result": 1660, "unit": "ng·h/mL"},
      {"measurement": "Cmax", "setting": "[8]", "result": 400, "unit": "ng/mL"},
      {"measurement": "half-life", "setting": "[9]", "result": 11.1, "unit": "h"},
      {"measurement": "Tmax", "setting": "[10]", "result": 1.33, "unit": "h"},
      {"measurement": "Drug recovery", "setting": "[11]", "result": 86.3, "unit": "%"},
      {"measurement": "clearance", "setting": "[12]", "result": 61.5, "unit": "mL/min/kg"},
      {"measurement": "IC50", "setting": "Cytochrome P450 2C9", "result": 46600, "unit": "nM"},
      {"measurement": "IC50", "setting": "Cytochrome P450 1A2", "result": "> 50000", "unit": "nM"},
      {"measurement": "Activity", "setting": "[13]", "result": "Non-Toxic"},
      {"measurement": "EC50", "setting": "[14]", "result": 8.4, "unit": "nM"},
      {"measurement": "CC50", "setting": "MT4", "result": "> 250000", "unit": "nM"},
      {"measurement": "Activity", "setting": "[15]", "result": "Non-Toxic"},
      {"measurement": "solubility", "setting": "[16]", "result": 198, "unit": "µg/mL"},
      {"measurement": "Cmax", "setting": "[17]", "result": 460, "unit": "ng/mL"},
      {"measurement": "EC50", "setting": "[18]", "result": 7, "unit": "nM"},
      {"measurement": "Ratio EC50", "setting": "[19]", "result": 5.3},
      {"measurement": "Ratio EC50", "setting": "[20]", "result": 1.5},
      {"measurement": "Activity", "setting": "[21]", "result": "Non-Toxic"},
      {"measurement": "Ratio EC50", "setting": "[22]", "result": 2.8},
      {"measurement": "AUC(0-t)", "setting": "[23]", "result": 500, "unit": "ng·h/mL"},
      {"measurement": "EC50", "setting": "[24]", "result": 0.9, "unit": "nM"},
      {"measurement": "Ratio EC50", "setting": "[25]", "result": 11.9},
      {"measurement": "Activity", "setting": "[26]", "result": "Non-Toxic"},
      {"measurement": "EC50", "setting": "[27]", "result": 19, "unit": "nM"},
      {"measurement": "half-life", "setting": "[28]", "result": 1.09, "unit": "h"},
      {"measurement": "EC50", "setting": "[29]", "result": 1.6, "unit": "nM"},
      {"measurement": "F", "setting": "[30]", "result": 30.96, "unit": "%"},
      {"measurement": "Activity", "setting": "[31]", "result": "Non-Toxic"}
    ]}
  ]
}
